Experimental data from different studies.
Lines come from different studies, so protocols differ.
Species: human

SMILES	sample	route	dose	notes	Cmax
FC(F)(F)c1ccc(CNc2ccc(Cc3c[nH]c4ncc(Cl)cc34)cn2)cn1	plasma	oral	1600 mg	multiple doses, patients	8770 ng/mL
O=C(NO)c1ccc(CN(c2cnccn2)c2cnccn2)cc1	plasma	oral	800 mg	multiple doses, twice daily, patients	1270 ng/mL
COc1cc(C(=O)NC2CCN(C)CC2)c(F)cc1Nc1ncc(C(F)(F)F)c(Oc2cccc3c2C(=O)N(C)C3)n1	plasma	oral	10 mg	multiple doses, once daily, steady state, patients	59.2 nM
CCc1nc2c(C)cc(N3CCN(CC(=O)N4CC(O)C4)CC3)cn2c1N(C)c1nc(-c2ccc(F)cc2)c(C#N)s1	plasma	oral	60 mg	single dose, fed, healthy volunteers	600 ng/mL
CO[C@@H]1[C@H](OC(=O)N2CC(CCN3CCOCC3)C2)CC[C@]2(CO2)[C@H]1[C@@]1(C)O[C@@H]1CC=C(C)C	plasma	subcutaneous	0.2 mg	single dose, healthy volunteers	0.45 ng/mL
COc1ccc([C@@H]2CN(C(=O)[C@@H](O)CO)C[C@@]2(C)[C@@H](C)O)cc1OC1CN(c2ccc(C)cn2)C1	plasma	oral	40 mg	single dose, healthy volunteers	799 ng/mL
CC(=O)Oc1ccccc1C(=O)O	plasma	oral	650 mg	healthy volunteers	3480 ng/mL
NS(=O)(=O)NCCNc1nonc1C(=NO)Nc1ccc(F)c(Br)c1	plasma	oral	600 mg	multiple doses, twice daily, steady state, patients	4820 nM
O=C(Nc1c(Cl)cncc1Cl)c1ccc(OC(F)F)c(OCC2CC2)c1	plasma	oral	0.5 mg	single dose, fasted	12.5 ng/mL
CO[C@H]1CC[C@H](N2C(=O)CNc3ncc(-c4ccc(C(C)(C)O)nc4)nc32)CC1	plasma	oral	15 mg	multiple doses, patients	92 ng/mL
CS(=O)(=O)CCNCc1ccc(-c2ccc3ncnc(Nc4ccc(OCc5cccc(F)c5)c(Cl)c4)c3c2)o1	serum	oral	1250 mg	single dose	910 ng/mL
COC(=O)N[C@@H](C)CNc1nccc(-c2cn(C(C)C)nc2-c2cc(Cl)cc(NS(C)(=O)=O)c2F)n1	plasma	oral	50 mg	single dose	482 ng/mL
CCO[C@H]1CCN(Cc2c(OC)cc(C)c3[nH]ccc23)[C@H](c2ccc(C(=O)O)cc2)C1	plasma	oral	25 mg	multiple doses, twice daily, patients	1450 ng/mL
Cn1cc(-c2ccc(S(=O)(=O)[C@@H]3C[C@@H](C(=O)NC4(C#N)CC4)N(C(=O)C4(C(F)(F)F)CC4)C3)c(C(F)(F)F)c2)cn1	plasma	oral	10 mg	single dose, fasted, healthy volunteers	81.3 ng/mL
CCn1c(=O)c(-c2cc(NC(=O)Nc3ccccc3)c(F)cc2Br)cc2cnc(NC)cc21	plasma	oral	30 mg	single dose, patients	133 ng/mL
Cc1nc(Nc2ncc(C(=O)Nc3c(C)cccc3Cl)s2)cc(N2CCN(CCO)CC2)n1	plasma	oral	65 mg/m²	multiple doses, twice daily, steady state, patients	168 ng/mL
COCCOc1cnc2ccn([C@H](C)c3nnc4c(F)cc(-c5cnn(C)c5)cn34)c(=O)c2c1	plasma	oral	50 mg	multiple doses, once daily, patients	730 ng/mL
CO[C@H]1/C=C\C=C(/C)C(=O)NC2=CC(=O)C(NCCN(C)C)=C(C[C@@H](C)C[C@H](OC)[C@H](O)[C@@H](C)/C=C(\C)[C@@H]1OC(N)=O)C2=O	plasma	intravenous	12 mg/m²	patients, infusion	196 ng/mL
CC(C)n1cc(C#N)c2cc(-n3cc(C(=O)O)cn3)ccc21	plasma	oral	400 mg	single dose, fasted, healthy volunteers	14700 ng/mL
CCCCC1=NC2(CCCC2)C(=O)N1Cc1ccc(-c2ccccc2S(=O)(=O)Nc2noc(C)c2C)c(COCC)c1	plasma	oral	800 mg	single dose, fed, healthy volunteers	16200 ng/mL
CC(C)(C(=O)N1CCOc2c(C#N)cncc2C1)C(F)F	plasma	oral	30 mg	single dose, fasted, healthy volunteers	417 ng/mL
